Data reported in ChEMBL document CHEMBL4033652, “Design, synthesis, and pharmacological evaluation of 4-azolyl-benzamide derivatives as novel GPR52 agonists” (Bioorg Med Chem, 2017).

Key:
[1] = biological target: T1, G-protein coupled receptor 52 (Homo sapiens, UniProt Q9Y2T5); test: Agonist activity at human GPR52 expressed in CHO cells assessed as increase in cAMP level after 30 mins by AlphaScreen assay relative to (N-(2-hydroxyethyl)-3-(2-(3-(trifluoromethyl)benzyl)-1-benzofuran-4-yl)benzamide); assay type: functional, cell-based
T1 sequence (Q9Y2T5 whole entry): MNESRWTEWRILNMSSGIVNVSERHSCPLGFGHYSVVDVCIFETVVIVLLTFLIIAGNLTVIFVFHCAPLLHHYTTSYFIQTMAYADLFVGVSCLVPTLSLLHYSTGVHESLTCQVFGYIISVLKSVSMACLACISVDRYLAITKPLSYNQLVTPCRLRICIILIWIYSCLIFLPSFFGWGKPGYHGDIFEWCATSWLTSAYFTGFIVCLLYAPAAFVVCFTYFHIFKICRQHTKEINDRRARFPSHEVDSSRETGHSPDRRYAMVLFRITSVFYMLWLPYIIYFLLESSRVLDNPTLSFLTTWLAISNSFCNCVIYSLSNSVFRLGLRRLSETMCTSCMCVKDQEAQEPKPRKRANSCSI
Procedure, shortened: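 CHO cells stably expressing human GPR52, 10,000 cells per well, exposed to compound 30 min at 37°C in HBSS with 5 mM HEPES pH 7.6, 0.5% BSA, 100 µM IBMX and 100 µM Ro20-1724. cAMP measured by AlphaScreen with acceptor and biotinylated donor beads after overnight room-temperature incubation. Emax set relative to the reference benzofuran benzamide (100%). EC50 taken from mean curves, n = 2–4, with 95% CI.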

[2] = biological target: T1, G-protein coupled receptor 52; test: Agonist activity at human GPR52 expressed in CHO cells assessed as increase in cAMP level after 30 mins by AlphaScreen assay; assay type: functional, cell-based
Procedure, shortened: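 CHO cells stably expressing human GPR52 (10,000/well) exposed to compound at various concentrations, 30 min, 37°C, in HBSS with 5 mM HEPES pH 7.6, 0.5% BSA, 100 µM IBMX and 100 µM Ro20-1724. AlphaScreen acceptor/donor beads added overnight at room temperature. Response expressed relative to a reference benzofuran agonist (100%). EC50 from mean curves, n = 2–4, 95% CI.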

[3] = AUC (0 to 8 hrs) in Sprague-Dawley rat at 1 mg/kg, po administered as cassette dose by LC-MS/MS analysis; assay type: ADME, organism-based; design: time < 8 hr, dose 1 mg/kg, route oral; settings: in vivo
Procedure, shortened: (§1)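 Cassette dosing in non-fasted male SD rats (n = 3): i.v. 0.1 mg/kg or p.o. 1 mg/kg. Plasma prepared from blood, deproteinized, centrifuged, supernatant measured by LC/MS/MS. AUC taken over 0–8 h.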

[4] = Total clearance in Sprague-Dawley rat at 0.1 mg/kg, iv or 1 mg/kg, po administered as cassette dose by LC/MS/MS analysis; assay type: ADME, organism-based; settings: in vivo; procedure, shortened: as §1
[5] = Oral bioavailability in Sprague-Dawley rat at 1 mg/kg administered as cassette dose by LC-MS/MS analysis; assay type: ADME, organism-based; settings: in vivo; procedure, shortened: as §1

Row | Emax [1] | EC50 [2] | AUC(0-t) at 8 h [3] | clearance [4] | bioavailability [5] | SMILES
1 | 86% | 73 nM |  |  |  | Cc1cc(-c2sc(Cc3cccc(C(F)(F)F)c3)nc2C)ccc1C(N)=O
2 | 88% | 170 nM |  |  |  | COc1cc(-c2sc(Cc3cccc(C(F)(F)F)c3)nc2C)ccc1C(N)=O
3 | 123% | 23 nM | 155 ng·h/mL | 32.9 mL/min/kg | 30.5% | Cc1cc(-c2cc(Cc3cc(F)cc(C(F)(F)F)c3)nn2C)ccc1C(N)=O
4 | 93% | 11 nM | 60.5 ng·h/mL | 39.5 mL/min/kg | 14% | Cc1cc(-c2sc(Cc3cc(F)cc(C(F)(F)F)c3)nc2C)ccc1C(N)=O
5 | 93% | 220 nM |  |  |  | Cc1nc(Cc2cccc(C(F)(F)F)c2)sc1-c1ccc(C(N)=O)cc1
6 | 107% | 59 nM | 268 ng·h/mL | 18.8 mL/min/kg | 28.4% | Cc1cc(-n2cc(Cc3cc(F)cc(C(F)(F)F)c3)nc2C)ccc1C(N)=O
7 | 63% | 370 nM |  |  |  | Cc1nc(Cc2cccc(C(F)(F)F)c2)sc1-c1ccc(C(N)=O)c(C(C)C)c1
8 | 60% | 210 nM |  |  |  | Cc1cc(-c2sc(Cc3ccc(Cl)cc3)nc2C)ccc1C(N)=O
9 | 51% | 3900 nM |  |  |  | Cc1cc(-c2sc(Cc3ccccc3Cl)nc2C)ccc1C(N)=O
10 | 85% | 160 nM |  |  |  | COc1cccc(Cc2nc(C)c(-c3ccc(C(N)=O)c(C)c3)s2)c1
11 | 84% | 83 nM |  |  |  | CCc1cc(-c2sc(Cc3cccc(C(F)(F)F)c3)nc2C)ccc1C(N)=O
